Assay results from ChEMBL document CHEMBL1154107, “Inhibitors of VIM-2 by screening pharmacologically active and click-chemistry compound libraries” (Bioorg Med Chem, 2009).
Converted amounts (≈) assume the structure as drawn. The source made the active and inactive calls. No cut-off for these calls is given here.

Tests used:
[1] = tested on: Escherichia coli BL21(DE3); test: (§1) Inhibition of VIM2 in imipenem-resistant Escherichia coli BL21(DE3) assessed as potentiation of imipenem-induced bactericidal activity at […] after 18 hrs by checkerboard microdilution method
Escherichia coli [2] = test: Bacteriostatic activity against imipenem-resistant Escherichia coli BL21(DE3) expressing VIM2 gene at […] after 24 hrs by broth microdilution method; format: functional
[3] = tested on: Escherichia coli BL21(DE3); test: as §1; remark: listed apart in the source
Escherichia coli [4] = test: Bacteriostatic activity against imipenem-non resistant Escherichia coli BL21(DE3) at […] after 24 hrs by broth microdilution method; format: functional
[5] = tested on: Escherichia coli BL21(DE3); test: Inhibition of VIM2 in imipenem-resistant Escherichia coli BL21(DE3) assessed as potentiation of imipenem-induced bactericidal activity at 4.2 ug/mL after 18 hrs by checkerboard microdilution method
How it was run: (§2)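 Checkerboard in 96-well plates, 0.2 mL. […] BL21/VIM-2 pre-grown 5 h at 37°C with kanamycin; inoculum 1 × 10^6 CFU/mL. Shaken ≥18 h at 37°C. MIC read per CLSI; synergy by ΣFIC; QC strain ATCC 35218.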

Escherichia coli [6] = test: Bactericidal activity against imipenem-resistant Escherichia coli BL21(DE3) expressing VIM2 gene at […] after 24 hrs by broth microdilution method; format: functional
[7] = tested on: Escherichia coli BL21(DE3); test: Inhibition of VIM2 in imipenem-resistant Escherichia coli BL21(DE3) assessed as potentiation of imipenem-induced bactericidal activity at 50 uM after 18 hrs by twofold serial broth dilution method
Escherichia coli [8] = test: Bactericidal activity against imipenem-non resistant Escherichia coli BL21(DE3) at […] after 24 hrs by broth microdilution method; format: functional
Escherichia coli [9] = test: Antibacterial activity against imipenem-non resistant Escherichia coli BL21(DE3) after 18 hrs by twofold serial broth dilution method; format: functional
How it was run: (§3)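 Two-fold serial broth dilution MIC per CLSI, 10-point dilutions in Iso-Sensitest broth, 2 mL tubes. BL21 grown 5 h at 37°C in LB (kanamycin 30 μg/mL for pET-9a VIM-2 transformants). Inoculum 5 × 10^5 CFU/mL; shaken ≥18 h at 37°C aerobically.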

[10] = Inhibition of IMP1 using nitrocefin as substrate at 56 uM after 15 mins by microtiter plate assay
[11] = Inhibition of VIM2 using nitrocefin as substrate by rapid dilution method
[12] = Inhibition of IMP1 using nitrocefin as substrate after 15 mins by microtiter plate assay
[13] = Inhibition of VIM2 using CCF2 as substrate after 15 mins by FRET assay
[14] = Inhibition of TEM-1 using nitrocefin as substrate after 15 mins by microtiter plate assay
Escherichia coli [15] = test: Antibacterial activity against imipenem-resistant Escherichia coli BL21(DE3) expressing VIM2 gene after 18 hrs by twofold serial broth dilution method; format: functional; how it was run: as §3
[16] = Inhibition of TEM-1 using nitrocefin as substrate at 25 uM after 15 mins by microtiter plate assay
[17] = Inhibition of VIM2 using CCF2 as substrate at 44 uM after 15 mins by FRET assay
How it was run: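 VIM-2 (0.1 nM final) in 50 mM HEPES, 50 μM ZnSO4, 0.05% Brij 35, pH 7.1, preincubated 15 min at RT with compound; CCF2-FA added to 10 μM, 25 min at RT, stopped with EDTA. Ratiometric fluorescence read at excitation 409 nm, emission 460/535 nm. Triplicate ten-point 1:3 dilutions; IC50 from four-parameter fit of ratio data.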

[18] = Inhibition of VIM2 using nitrocefin as substrate at 56 uM after 15 mins by microtiter plate assay
[19] = Inhibition of VIM2 using nitrocefin as substrate after 15 mins by microtiter plate assay
Enterobacter cloacae = test: Inhibition of Enterobacter cloacae AmpC using nitrocefin as substrate at 25 uM after 15 mins by microtiter plate assay
[20] = Inhibition of Enterobacter cloacae AmpC using nitrocefin as substrate after 15 mins by microtiter plate assay
Escherichia coli [21] = test: Selectivity ratio of MIC for imipenem-resistant Escherichia coli BL21(DE3) expressing VIM2 gene to MIC for imipenem-non resistant Escherichia coli BL21(DE3); format: functional
[22] = Inhibition of VIM2 using CCF2 as substrate at 36 uM after 15 mins by FRET assay
How it was run: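 FRET endpoint assay in 50 mM HEPES, 50 μM ZnSO4, 0.05% Brij 35, pH 7.1. VIM-2 (0.1 nM final) preincubated 15 min at RT with compound. CCF2-FA added to 10 μM final, 25 min at RT, stopped with EDTA. Excitation 409 nm, emissions 460 and 535 nm, read as ratio. Triplicate dilution series starting at 56 μM nominal.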

[23] = tested on: Escherichia coli BL21(DE3); test: Inhibition of VIM2 in imipenem-resistant Escherichia coli BL21(DE3) assessed as potentiation of imipenem-induced bactericidal activity at 4.5 ug/mL after 18 hrs by checkerboard microdilution method; how it was run: as §2
[24] = Inhibition of VIM2 using nitrocefin as substrate at 15 uM after 15 mins by microtiter plate assay
Escherichia coli [25] = test: Bactericidal activity against imipenem-resistant Escherichia coli BL21(DE3) expressing VIM2 gene at […] up to 6 hrs by broth microdilution method; format: functional
Escherichia coli [26] = test: Bactericidal activity against imipenem-resistant Escherichia coli BL21(DE3) expressing VIM2 gene at […] after 6 hrs by broth microdilution method; format: functional
[27] = Inhibition of IMP1 using nitrocefin as substrate at 140 uM after 15 mins by microtiter plate assay
Escherichia coli [28] = test: Bactericidal activity against imipenem-non resistant Escherichia coli BL21(DE3) at […] after 6 hrs by broth microdilution method; format: functional
Escherichia coli [29] = test: Bactericidal activity against imipenem-non resistant Escherichia coli BL21(DE3) at […] up to 6 hrs by broth microdilution method; format: functional
[30] = tested on: Escherichia coli BL21(DE3); test: Inhibition of VIM2 in imipenem-resistant Escherichia coli BL21(DE3) assessed as potentiation of imipenem-induced bactericidal activity at 8.9 ug/mL after 18 hrs by checkerboard microdilution method; how it was run: as §2
[31] = Inhibition of IMP1 in Escherichia coli

Compound: O=C1c2c(O)ccc(O)c2C(=O)c2c(NCCNCCO)ccc(NCCNCCO)c21
- Activity [1]: Active
- Activity (Escherichia coli [2]): inactive
- Activity [3]: Active
- Activity (Escherichia coli [4]): inactive
- Activity [5]: Active
- Activity (Escherichia coli [6]): inactive
- Activity [7]: Active
- Activity (Escherichia coli [8]): inactive

Compound: C#CCCOCc1nn[nH]c1CNS(=O)(=O)c1ccc(I)cc1
- MIC (Escherichia coli [9]): > 60 µg/mL
- inhibition [10]: 0%
- Ki [11]: 0.41 µM
- IC50 [12]: > 56 µM
- IC50 [13]: 1.3 µM
- IC50 [14]: > 25 µM
- MIC (Escherichia coli [15]): > 60 µg/mL
- inhibition [16]: 0%
- inhibition [17]: 76%
- inhibition [18]: 79%
- IC50 [19]: 3.3 µM
- inhibition (Enterobacter cloacae): 0%
- Activity [7]: inactive
- IC50 [20]: > 25 µM

Compound: 4-[sequence] ACID
- Activity [1]: Active
- Activity (Escherichia coli [2]): inactive
- Ratio (Escherichia coli [21]): 9
- MIC (Escherichia coli [9]): 17.9 µg/mL
- inhibition [22]: 83%
- Activity [23]: Active
- inhibition [24]: 80%
- MIC (Escherichia coli [15]): 17.9 µg/mL
- Activity (Escherichia coli [4]): inactive
- inhibition [16]: 0%
- Activity (Escherichia coli [25]): Active
- Activity (Escherichia coli [26]): inactive
- inhibition [27]: 0%
- inhibition (Enterobacter cloacae): 0%
- Activity (Escherichia coli [28]): inactive
- Activity [7]: Active
- Activity (Escherichia coli [29]): Active
- Activity [30]: Active

Compound: 4-CHLOROMERCURIBENZOIC ACID
- IC50 [14]: > 25 µM
- IC50 [20]: > 25 µM

Compound: O=C(O)CC(Cc1ccccc1Cl)C(=O)O (stereo not given)
- IC50 [12]: 1.6 µM
- Ki [12]: 1.6 µM
- IC50 [13]: 50 µM
- Ki [31]: 3.3 µM
- IC50 [19]: 33 µM

Compound: CC1(C)OCC(COCc2nn[nH]c2CNS(=O)(=O)c2ccc(I)cc2)O1 (stereo not given)
- inhibition [18]: 31%
- IC50 [19]: > 56 µM

Compound: Cn1cc(Cc2nn[nH]c2CNS(=O)(=O)c2ccc(I)cc2)c2ccccc21
- inhibition [18]: 11%
- IC50 [19]: > 56 µM

Compound: C[C@@H](O)[C@H]1C(=O)N2C(C(=O)O)=C(SCCNC=N)C[C@H]12 [IMIPENEM ANHYDROUS]
- MIC (Escherichia coli [9]): 0.2 µg/mL (≈ 0.668 µM)

Compound: O=S(=O)(NCc1[nH]nnc1CN1CCN(c2ccc(Cl)c(Cl)c2)CC1)c1ccc(I)cc1
- inhibition [18]: 5%
- IC50 [19]: > 56 µM

Compound: Cc1ccc(Cl)cc1N1CCN(Cc2nn[nH]c2CNS(=O)(=O)c2ccc(I)cc2)CC1
- inhibition [18]: 0%
- IC50 [19]: > 56 µM

Compound: COCc1nn[nH]c1CNS(=O)(=O)c1ccc(I)cc1
- MIC (Escherichia coli [9]): > 60 µg/mL
- inhibition [10]: 0%
- Ki [11]: 1.41 µM
- IC50 [12]: > 56 µM
- IC50 [13]: 4.1 µM
- IC50 [14]: > 25 µM
- MIC (Escherichia coli [15]): > 60 µg/mL
- inhibition [16]: 0%
- inhibition [17]: 90%
- inhibition [18]: 74%
- IC50 [19]: 7.3 µM
- inhibition (Enterobacter cloacae): 0%
- Activity [7]: inactive
- IC50 [20]: > 25 µM
